“And” between values parts separate entries of the source, which are not always exact repeats. Equal values may be shown once.
Tested on: U2OS
Assay: Multiplex assay against U2OS
Format: toxicity, cell-based
Conditions: human, number of replicates 2
Summary of the method: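 Live cells were stained at seeding with Hoechst33342, BioTracker Green Microtubule Cytoskeleton Dye, MitoTracker Red and Annexin V Alexa Fluor 680, then imaged on a CQ1 microscope at 37°C and 5% CO2 after compound addition. CellPathfinder machine-learning gating split cells into Hoechst high-intensity objects or normal cells. Normal cells were split into healthy, pyknosed or fragmented nuclei, and pyknosed cells into mitotic or apoptotic. Tubulin, mitochondrial-mass and membrane-permeability phenotypes are per cents of healthy-nucleus cells.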

[1] = 12 h, 1 µM, compound concentration 1 uM
[2] = 12 h, 10 µM, compound concentration 10 uM
[3] = 24 h, 1 µM, compound concentration 1 uM
[4] = 24 h, 10 µM, compound concentration 10 uM
[5] = 48 h, 1 µM, compound concentration 1 uM
[6] = 48 h, 10 µM, compound concentration 10 uM

For CCN(CC)C/C=C/C(=O)Nc1cc2c(Nc3ccc(F)c(Cl)c3)ncnc2cc1OCC1CC1, the “Population Apoptotic (%)” value [1] was 100% and 80%, the “Population Healthy Nuclei (%)” value [1] was 61% and 76% and the “Population Hoechst High Intensity Objects (%)” value [1] was 0%. For the same compound, the “Population Membrane Permeable-Phenotype (%)” value [1] was 4% and 13%, the “Population Mitochondria Different-Phenotype (%)” value [1] was 29% and 21% and the “Population Mitotic Cells (%)” value [1] was 0% and 20%. For the same compound, the “Population Normal (%)” value [1] was 100%, the “Population Pyknosed Nuclei (%)” value [1] was 17% and 16% and the “Population Tubulin-Different-Phenotype (%)” value [1] was 58% and 49%. The “Population Apoptotic (%)” value [2] was 80% and 91%, the “Population Fragmented Nuclei (%)” value [2] was 27% and 10% and the “Population Healthy Nuclei (%)” value [2] was 25% and 48%. The “Population Hoechst High Intensity Objects (%)” value [2] was 0% and 1%, the “Population Membrane Permeable-Phenotype (%)” value [2] was 45% and 31% and the “Population Mitochondria Different-Phenotype (%)” value [2] was 45% and 57%. The “Population Mitotic Cells (%)” value [2] was 20% and 8%, the “Population Normal (%)” value [2] was 100% and 98% and the “Population Pyknosed Nuclei (%)” value [2] was 46% and 40%. The “Population Tubulin-Different-Phenotype (%)” value [2] was 90% and 95%, the “Population Apoptotic (%)” value [3] was 88% and 82% and the “Population Healthy Nuclei (%)” value [3] was 58% and 73%. For the same compound, the “Population Hoechst High Intensity Objects (%)” value [3] was 0%, the “Population Membrane Permeable-Phenotype (%)” value [3] was 10% and 15% and the “Population Mitochondria Different-Phenotype (%)” value [3] was 44% and 39%. The “Population Mitotic Cells (%)” value [3] was 11% and 17%, the “Population Normal (%)” value [3] was 100% and 99% and the “Population Pyknosed Nuclei (%)” value [3] was 18% and 23%. For the same compound, the “Population Tubulin-Different-Phenotype (%)” value [3] was 51% and 48%, the “Population Apoptotic (%)” value [4] was 93% and the “Population Healthy Nuclei (%)” value [4] was 11% and 1%. The “Population Hoechst High Intensity Objects (%)” value [4] was 1%, the “Population Mitotic Cells (%)” value [4] was 6% and the “Population Normal (%)” value [4] was 98%. For the same compound, the “Population Pyknosed Nuclei (%)” value [4] was 78% and 56%, the “Population Tubulin-Different-Phenotype (%)” value [4] was 93% and 100% and the “Total Cell Count” value [4] was 133 and 52. For the same compound, the “Population Apoptotic (%)” value [5] was 84% and 98%, the “Population Healthy Nuclei (%)” value [5] was 52% and 71% and the “Population Hoechst High Intensity Objects (%)” value [5] was 1% and 0%. The “Population Membrane Permeable-Phenotype (%)” value [5] was 10% and 12%, the “Population Mitochondria Different-Phenotype (%)” value [5] was 34% and 30% and the “Population Normal (%)” value [5] was 98% and 100%. The “Population Pyknosed Nuclei (%)” value [5] was 23% and 22%, the “Population Tubulin-Different-Phenotype (%)” value [5] was 37% and 42% and the “Population Apoptotic (%)” value [6] was 100% and 98%. The “Population Healthy Nuclei (%)” value [6] was 1% and 7%, the “Population Hoechst High Intensity Objects (%)” value [6] was 0% and the “Population Membrane Permeable-Phenotype (%)” value [6] was 100% and 88%. The “Population Mitochondria Different-Phenotype (%)” value [6] was 100% and 88%, the “Population Mitotic Cells (%)” value [6] was 0% and 1% and the “Population Normal (%)” value [6] was 100% and 99%. For the same compound, the “Population Pyknosed Nuclei (%)” value [6] was 46% and 87%, the “Population Tubulin-Different-Phenotype (%)” value [6] was 100% and the “Total Cell Count” value [6] was 56 and 120.

In the case of CSc1cc2c(cc1C(F)(F)F)N(C(=O)Nc1cccnc1)CC2, the “Population Apoptotic (%)” value [1] is reported as 33% and 45%, the “Population Healthy Nuclei (%)” value [1] is reported as 61% and 90% and the “Population Hoechst High Intensity Objects (%)” value [1] is reported as 0%. For the same compound, the “Population Membrane Permeable-Phenotype (%)” value [1] was 0% and 2%, the “Population Mitochondria Different-Phenotype (%)” value [1] was 0% and 1% and the “Population Mitotic Cells (%)” value [1] was 66% and 54%. For the same compound, the “Population Normal (%)” value [1] was 100%, the “Population Pyknosed Nuclei (%)” value [1] was 17% and 8% and the “Population Tubulin-Different-Phenotype (%)” value [1] was 71% and 84%. For the same compound, the “Population Apoptotic (%)” value [2] was 42% and 66%, the “Population Healthy Nuclei (%)” value [2] was 82% and 50% and the “Population Hoechst High Intensity Objects (%)” value [2] was 0% and 3%. The “Population Membrane Permeable-Phenotype (%)” value [2] was 0% and 7%, the “Population Mitochondria Different-Phenotype (%)” value [2] was 0% and the “Population Mitotic Cells (%)” value [2] was 57% and 33%. The “Population Normal (%)” value [2] was 100% and 96%, the “Population Pyknosed Nuclei (%)” value [2] was 12% and 11% and the “Population Tubulin-Different-Phenotype (%)” value [2] was 94% and 38%. For the same compound, the “Population Apoptotic (%)” value [3] was 60% and 26%, the “Population Healthy Nuclei (%)” value [3] was 69% and 89% and the “Population Hoechst High Intensity Objects (%)” value [3] was 0%. For the same compound, the “Population Membrane Permeable-Phenotype (%)” value [3] was 3% and 1%, the “Population Mitochondria Different-Phenotype (%)” value [3] was 0% and the “Population Mitotic Cells (%)” value [3] was 40% and 73%. The “Population Normal (%)” value [3] was 100%, the “Population Pyknosed Nuclei (%)” value [3] was 12% and 6% and the “Population Tubulin-Different-Phenotype (%)” value [3] was 66% and 84%. For the same compound, the “Population Apoptotic (%)” value [4] was 100% and 45%, the “Population Healthy Nuclei (%)” value [4] was 66% and 88% and the “Population Hoechst High Intensity Objects (%)” value [4] was 2% and 0%. The “Population Membrane Permeable-Phenotype (%)” value [4] was 0% and 1%, the “Population Mitochondria Different-Phenotype (%)” value [4] was 0% and 1% and the “Population Normal (%)” value [4] was 97% and 100%. The “Population Pyknosed Nuclei (%)” value [4] was 11% and 7%, the “Population Tubulin-Different-Phenotype (%)” value [4] was 58% and 93% and the “Population Apoptotic (%)” value [5] was 83% and 46%. For the same compound, the “Population Fragmented Nuclei (%)” value [5] was 6% and 2%, the “Population Healthy Nuclei (%)” value [5] was 83% and 90% and the “Population Hoechst High Intensity Objects (%)” value [5] was 3% and 0%. The “Population Membrane Permeable-Phenotype (%)” value [5] was 6% and 1%, the “Population Mitochondria Different-Phenotype (%)” value [5] was 0% and the “Population Normal (%)” value [5] was 96% and 100%. For the same compound, the “Population Pyknosed Nuclei (%)” value [5] was 10% and 6%, the “Population Tubulin-Different-Phenotype (%)” value [5] was 67% and 85% and the “Population Apoptotic (%)” value [6] was 29% and 42%. For the same compound, the “Population Fragmented Nuclei (%)” value [6] was 3% and 10%, the “Population Healthy Nuclei (%)” value [6] was 89% and 75% and the “Population Hoechst High Intensity Objects (%)” value [6] was 0% and 2%. The “Population Membrane Permeable-Phenotype (%)” value [6] was 1% and 0%, the “Population Mitochondria Different-Phenotype (%)” value [6] was 0% and the “Population Mitotic Cells (%)” value [6] was 70% and 57%. The “Population Normal (%)” value [6] was 100% and 98%, the “Population Pyknosed Nuclei (%)” value [6] was 7% and 14% and the “Population Tubulin-Different-Phenotype (%)” value [6] was 94% and 40%.
